Assay results taken from ChEMBL document CHEMBL1137720, “New acyclic nucleosides analogues as potential analgesic, anti-inflammatory, anti-oxidant and anti-microbial derived from pyrimido[4,5-b]quinolines” (2009).

What was measured:
[1] = Antioxidant activity in Sprague-Dawley rat erythrocytes assessed as ABTS-induced hemolysis after 1 hr; type: functional, Erythrocyte; parameters: concentration or dose not given beside the values
[2] = test system: Nucleic Acid; assay: Inhibition of bleomycin-induced DNA damage assessed as absorbance at 532 nm after 1 hr at 37 degC; type: nucleic-acid assay
Method in brief: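 The 0.5 mL reaction contained calf thymus DNA (0.5 mg/mL), bleomycin sulfate (0.05 mg/mL), MgCl2 (5 mM), FeCl3 (50 µM) and compound at varying concentrations. After 1 h at 37 °C, the reaction was stopped with EDTA. TBA (1%) and HCl (25%) were added, followed by 10 min at 80 °C. After centrifugation, DNA damage was read as A532.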

[3] = test system: Aspergillus fumigatus; assay: Antimicrobial activity against Aspergillus fumigatus ATCC 96918 at 100 ug/disk after 5 days by agar disk diffusion method; type: functional; details: ATCC 96918, 120 h, read-out: DIZ
[4] = test system: Rattus norvegicus; assay: Antiinflammatory activity in Sprague-Dawley rat assessed as inhibition of carrageenan-induced paw edema after 3 hrs; type: functional
Method in brief: (§1)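 Adult female Sprague-Dawley rats, 150–180 g, were used (n = 6 per group). Paw volume increase after carrageenan was read at 1, 2, 3 and 4 h. % edema inhibition was calculated against untreated controls. The reference drug was given orally at 10 mg/kg as an aqueous suspension.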

[5] = species on record: Mus musculus; assay: Analgesic activity in Swiss mouse assessed as reaction time after 60 mins by hot plate test; type: functional
Method in brief: (§2)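 Swiss mice of both sexes, 25–30 g, were housed at 22 ± 1 °C on a 12 h light/dark cycle with free access to diet and water. Hot-plate testing followed Turner's method.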

[6] = test system: Escherichia coli; assay: Antibacterial activity against Escherichia coli ATCC 23566 at 100 ug/disk after 24 to 48 hrs by agar disk diffusion method; type: functional; details: read-out: DIZ
Method in brief: (§3)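 Agar disc diffusion used sterile 5 mm filter-paper discs loaded with 100 µg per disc, with DMSO as solvent. Plates were incubated 24–28 h at 37 °C and inhibition zone diameters measured: 6–10 mm slight, 11–15 mm moderate, >15 mm high. For MIC, discs carried varying amounts, and MIC was the lowest amount giving no visible growth.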

[7] = test system: Pseudomonas aeruginosa; assay: Antibacterial activity against Pseudomonas aeruginosa ATCC 10145 at 100 ug/disk after 24 to 48 hrs by agar disk diffusion method; type: functional; details: read-out: DIZ; method in brief: as §3
[8] = test system: Candida albicans; assay: Antimicrobial activity against Candida albicans ATCC 14053 at 100 ug/disk after 5 days by agar disk diffusion method; type: functional; details: ATCC 14053, 120 h, read-out: DIZ
[9] = test system: Rattus norvegicus; assay: Antiinflammatory activity in Sprague-Dawley rat assessed as inhibition of carrageenan-induced paw edema after 1 hr; type: functional; method in brief: as §1
[10] = Antioxidant activity assessed as inhibition of ABTS-oxidation in 0.1 M phosphate buffer at pH 7; type: functional
Method in brief: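 ABTS (60 µM, 2 mL) was mixed with MnO2 (25 mg/mL) in 0.1 M phosphate buffer pH 7, then shaken, centrifuged and filtered. Radical solution A734 was set to about 0.5. MeOH/buffer served as negative control.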

[11] = test system: Rattus norvegicus; assay: Antiinflammatory activity in Sprague-Dawley rat assessed as inhibition of carrageenan-induced paw edema after 2 hrs; type: functional; method in brief: as §1
[12] = species on record: Mus musculus; assay: Analgesic activity in Swiss mouse assessed as reaction time after 30 mins by hot plate test; type: functional; method in brief: as §2
[13] = species on record: Mus musculus; assay: Analgesic activity in Swiss mouse assessed as reaction time after 90 mins by hot plate test; type: functional; method in brief: as §2
[14] = test system: Staphylococcus aureus; assay: Antibacterial activity against Staphylococcus aureus ATCC 25923 at 100 ug/disk after 24 to 48 hrs by agar disk diffusion method; type: functional; details: read-out: DIZ; method in brief: as §3
[15] = test system: Rattus norvegicus; assay: Antiinflammatory activity in Sprague-Dawley rat assessed as inhibition of carrageenan-induced paw edema after 4 hrs; type: functional; method in brief: as §1
[16] = test system: Rattus norvegicus; assay: Antiinflammatory activity in Sprague-Dawley rat assessed as inhibition of carrageenan-induced paw edema at 10 mg/kg, po after 3 hrs; type: functional; method in brief: as §1
[17] = species on record: Rattus norvegicus; assay: animal or person; details: Sprague-Dawley, po, 2 h, read-out: INH
[18] = test system: Rattus norvegicus; assay: Antiinflammatory activity in Sprague-Dawley rat assessed as inhibition of carrageenan-induced paw edema at 10 mg/kg, po after 4 hrs; type: functional; method in brief: as §1
[19] = test system: Rattus norvegicus; assay: Antiinflammatory activity in Sprague-Dawley rat assessed as inhibition of carrageenan-induced paw edema at 10 mg/kg, po after 1 hr; type: functional; method in brief: as §1

Row | SMILES | Activity [1] [%] | deltaA [2] | zone of inhibition at 100 µg/disc [3] [mm] | inhibition (INH) [4] [%] | Activity [5] [s] | zone of inhibition at 100 µg/disc [6] [mm] | zone of inhibition at 100 µg/disc [7] [mm] | zone of inhibition at 100 µg/disc [8] [mm] | inhibition (INH) [9] [%] | inhibition [10] [%] | inhibition (INH) [11] [%] | Activity [12] [s] | Activity [13] [s] | zone of inhibition at 100 µg/disc [14] [mm] | inhibition (INH) [15] [%] | inhibition in vivo at 10 mg/kg [16] [%] | inhibition in vivo at 10 mg/kg [17] [%] | inhibition in vivo at 10 mg/kg [18] [%] | inhibition in vivo at 10 mg/kg [19] [%]
1 | O=C1O[C@H]([C@@H](O)CO)C(O)=C1O [ASCORBIC ACID] | 3.93 | 0.026 |  |  |  |  |  |  |  |  |  |  |  |  |  |  |  |  | 
2 | O=c1c2c(-c3ccc(Cl)cc3)c3c(nc2nc2[nH]nc([C@H](O)[C@H](O)[C@H](O)CO)n12)/C(=C/c1ccc(Cl)cc1)CCC3 | 3.42 | 0.045 | 13 | 39.06 | 5.35 | 18 | 18 | 13 | 46.88 | 68.8 | 40.58 | 3.55 | 6.667 | 22 | 39.81 |  |  |  | 
3 | NNc1nc2nc3c(c(-c4ccc(Cl)cc4)c2c(=O)[nH]1)CCC/C3=C\c1ccc(Cl)cc1 | 5.45 |  | 11 | 37.68 | 4.067 | 22 | 20 | 13 | 34.38 | 59.3 | 34 | 3.7 | 6.617 | 18 | 35.19 |  |  |  | 
4 | O=c1[nH]c(=S)[nH]c2nc3c(c(-c4ccccc4)c12)CCC/C3=C\c1ccccc1 | 35.75 |  | 13 | 27.54 | 2.65 | 17 | 15 | 11 | 31.25 | 44.4 | 24 | 2.7 | 2.583 | 14 | 25 |  |  |  | 
5 | CC(=O)OC[C@@H](OC(C)=O)[C@H](OC(C)=O)[C@H](OC(C)=O)[C@@H](OC(C)=O)c1n[nH]c2nc3nc4c(c(-c5ccc(Cl)cc5)c3c(=O)n12)CCC/C4=C\c1ccc(Cl)cc1 | 8.33 |  | 11 | 18.48 | 2.667 | 14 | 10 | 11 | 21.88 | 42.6 | 14 | 2.65 | 2.483 | 10 | 17.19 |  |  |  | 
6 | COc1ccc2c(c1)c(CC(=O)O)c(C)n2C(=O)c1ccc(Cl)cc1 [INDOMETHACIN] |  |  |  |  |  |  |  |  |  |  |  |  |  |  |  | 65.2 | 58 | 57.8 | 50
7 | O=c1c2c(-c3ccc(Cl)cc3)c3c(nc2nc2[nH]nc([C@@H](O)[C@H](O)[C@H](O)CO)n12)/C(=C/c1ccc(Cl)cc1)CCC3 | 3.51 | 0.05 | 16 | 45.31 | 5.933 | 20 | 19 | 12 | 40.62 | 66.7 | 52 | 3.6 | 8.433 | 20 | 46.67 |  |  |  | 
8 | O=C(O)c1cn(C2CC2)c2cc(N3CCNCC3)c(F)cc2c1=O [CIPROFLOXACIN] |  |  |  |  |  |  | 24 |  |  |  |  |  |  | 24 |  |  |  |  | 
9 | O=c1c2c(-c3ccc(Cl)cc3)c3c(nc2nc2[nH]nc([C@H](O)[C@@H](O)[C@@H](O)[C@H](O)CO)n12)/C(=C/c1ccc(Cl)cc1)CCC3 | 4.01 | 0.029 | 7 | 49.27 | 5.45 | 20 | 19 | 11 | 50 | 83.7 | 56 | 3.767 | 6.767 | 20 | 50 |  |  |  | 
10 | CC(=O)Oc1ccccc1C(=O)O [ASPIRIN] |  |  |  |  | 7.683 |  |  |  |  |  |  | 5.1 | 8.65 |  |  |  |  |  | 
11 | CC(=O)N1CCN(c2ccc(OCC3COC(Cn4ccnc4)(c4ccc(Cl)cc4Cl)O3)cc2)CC1 (configuration not stated) [KETOCONAZOLE] |  |  | 19 |  |  |  |  | 21 |  |  |  |  |  |  |  |  |  |  | 
12 | CC(=O)OC[C@@H](OC(C)=O)[C@@H](OC(C)=O)[C@@H](/C=N/Nc1nc2nc3c(c(-c4ccc(Cl)cc4)c2c(=O)n1OC(C)=O)CCC/C3=C\c1ccc(Cl)cc1)OC(C)=O | 30.75 |  | 8 | 28.98 | 3.483 | 14 | 15 | 10 | 18.75 | 35.2 | 28 | 3.667 | 4.583 | 13 | 22.22 |  |  |  | 
13 | CC(=O)OC[C@@H](OC(C)=O)[C@@H](OC(C)=O)[C@H](/C=N/Nc1nc2nc3c(c(-c4ccc(Cl)cc4)c2c(=O)n1OC(C)=O)CCC/C3=C\c1ccc(Cl)cc1)OC(C)=O | 6.06 |  | 11 | 26.09 | 3.483 | 14 | 13 | 7 | 15.62 | 40.7 | 20.37 | 3.5 | 4.033 | 11 | 26.56 |  |  |  | 
14 | O=c1c2c(-c3ccc(Cl)cc3)c3c(nc2nc2[nH]nc([C@H](O)[C@H](O)[C@H](O)[C@H](O)CO)n12)/C(=C/c1ccc(Cl)cc1)CCC3 | 4.23 | 0.026 | 16 | 42.03 | 7.4 | 24 | 22 | 12 | 62.5 | 81.5 | 44 | 4.65 | 9.567 | 19 | 40.62 |  |  |  | 
15 | CC(=O)OC[C@@H](OC(C)=O)[C@@H](OC(C)=O)[C@@H](OC(C)=O)[C@@H](OC(C)=O)c1n[nH]c2nc3nc4c(c(-c5ccc(Cl)cc5)c3c(=O)n12)CCC/C4=C\c1ccc(Cl)cc1 | 8.18 |  | 12 | 13.28 | 2.667 | 14 | 12 | 11 | 18.75 | 40.7 | 14.8 | 2.483 | 2.633 | 13 | 19.57 |  |  |  | 
